Laboratory results taken from ChEMBL document CHEMBL2311305, “Antiproliferative potency of novel benzofuran-2-carboxamides on tumour cell lines: cell death mechanisms and determination of crystal structure” (Eur J Med Chem, 2013).
Activity calls are given as the source filed them. The calls are words filed in the database; no cut-off is given here.

Assays:
HeLa = experiment: Cytotoxicity against human HeLa cells after 72 hrs by MTT assay; assay type: functional, cell-based
Summary of the method: (§1)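 Cells seeded at 3000-6000 per well on day 0, according to cell line doubling time. Compound added in five 10-fold dilutions, 72-h incubation, then MTT colorimetric read-out. Absorbances converted to percentage growth by NCI formulae. IC50 obtained by linear regression between the concentrations bracketing PG 50; ">100" assigned when no concentration reaches it. Quadruplicate points, three independent experiments.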

MIA PaCa-2 = experiment: Cytotoxicity against human MIAPaCa2 cells after 72 hrs by MTT assay; assay type: functional, cell-based; summary of the method: as §1
WI-38 = experiment: Cytotoxicity against human WI38 cells after 72 hrs by MTT assay; assay type: cell-based; summary of the method: as §1
SW-620 [1] = experiment: Cytotoxicity against human SW620 cells after 72 hrs by MTT assay; assay type: functional, cell-based; summary of the method: as §1
MCF7 = experiment: Cytotoxicity against human MCF7 cells after 72 hrs by MTT assay; assay type: functional, cell-based; summary of the method: as §1
SK-BR-3 = experiment: Cytotoxicity against human SKBR3 cells after 72 hrs by MTT assay; assay type: functional, cell-based; settings: SK-BR-3, 72 h; summary of the method: as §1
SW-620 [2] = experiment: Induction of cell cycle arrest in human SW620 cells assessed as G2/M phase cells at 5 uM after 48 hrs by PI-staining based flow cytometric analysis (reference value: 8.5 +/- 1.6%); assay type: functional
SW-620 [3] = experiment: Induction of cell cycle arrest in human SW620 cells assessed as subG1 phase cells at 5 uM after 48 hrs by PI-staining based flow cytometric analysis (reference value: 5.8 +/- 0.3%); assay type: functional
SW-620 [4] = experiment: Induction of cell cycle arrest in human SW620 cells assessed as S phase cells at 5 uM after 24 hrs by PI-staining based flow cytometric analysis (reference value: 38.3 +/- 0.4%); assay type: functional
SW-620 [5] = experiment: Induction of cell cycle arrest in human SW620 cells assessed as subG1 phase cells at 10 uM after 24 hrs by PI-staining based flow cytometric analysis (reference value: 18.1 +/- 3.8%); assay type: functional
SW-620 [6] = experiment: Induction of cell cycle arrest in human SW620 cells assessed as G2/M phase cells at 10 uM after 48 hrs by PI-staining based flow cytometric analysis (reference value: 8.5 +/- 1.6%); assay type: functional
SW-620 [7] = experiment: Induction of cell cycle arrest in human SW620 cells assessed as S phase cells at 10 uM after 48 hrs by PI-staining based flow cytometric analysis (reference value: 41.6 +/- 0.3%); assay type: functional
SW-620 [8] = experiment: Induction of cell cycle arrest in human SW620 cells assessed as G1 phase cells at 10 uM after 24 hrs by PI-staining based flow cytometric analysis (reference value: 52.6 +/- 2.3%); assay type: functional
SW-620 [9] = experiment: Induction of cell cycle arrest in human SW620 cells assessed as S phase cells at 10 uM after 24 hrs by PI-staining based flow cytometric analysis (reference value: 38.3 +/- 0.4%); assay type: functional
SW-620 [10] = experiment: Induction of cell cycle arrest in human SW620 cells assessed as S phase cells at 5 uM after 48 hrs by PI-staining based flow cytometric analysis (reference value: 41.6 +/- 0.3%); assay type: functional
SW-620 [11] = experiment: Induction of cell cycle arrest in human SW620 cells assessed as G1 phase cells at 5 uM after 48 hrs by PI-staining based flow cytometric analysis (reference value: 49.9 +/- 1.4%); assay type: functional
SW-620 [12] = experiment: Induction of apoptosis in human SW620 cells assessed as caspase9 activation at 10 uM after 24 to 48 hrs by caspase protease assay; assay type: functional, cell-based
Summary of the method: (§2)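 Compound at 5 µM on SK-BR-3 and 10 µM on SW620. Cells harvested after 24 and 48 h, washed in PBS, lysed 10 min on ice, centrifuged. Lysate diluted to 3 mg/mL protein and mixed with DTT-containing reaction buffer and caspase-3, -8 or -9 substrate. Incubated 90 min at 37 °C in the dark. Absorbance read at 405 nm, duplicates, compared with untreated control.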

SW-620 [13] = experiment: Induction of cell cycle arrest in human SW620 cells assessed as G2/M phase cells at 5 uM after 24 hrs by PI-staining based flow cytometric analysis (reference value: 9.3 +/- 2.6%); assay type: functional
SW-620 [14] = experiment: Induction of cell cycle arrest in human SW620 cells assessed as G1 phase cells at 5 uM after 24 hrs by PI-staining based flow cytometric analysis (reference value: 52.6 +/- 2.3%); assay type: functional
SW-620 [15] = experiment: Induction of cell cycle arrest in human SW620 cells assessed as G1 phase cells at 10 uM after 48 hrs by PI-staining based flow cytometric analysis (reference value: 49.9 +/- 1.4%); assay type: functional
SW-620 [16] = experiment: Induction of cell cycle arrest in human SW620 cells assessed as subG1 phase cells at 5 uM after 24 hrs by PI-staining based flow cytometric analysis (reference value: 18.1 +/- 3.8%); assay type: functional
SW-620 [17] = experiment: Induction of cell cycle arrest in human SW620 cells assessed as subG1 phase cells at 10 uM after 48 hrs by PI-staining based flow cytometric analysis (reference value: 5.8 +/- 0.3%); assay type: functional
SW-620 [18] = experiment: Induction of apoptosis in human SW620 cells assessed as caspase3 activation at 10 uM after 24 to 48 hrs by caspase protease assay; assay type: functional, cell-based; summary of the method: as §2
SW-620 [19] = experiment: Induction of cell cycle arrest in human SW620 cells assessed as G2/M phase cells at 10 uM after 24 hrs by PI-staining based flow cytometric analysis (reference value: 9.3 +/- 2.6%); assay type: functional

| Structure (SMILES) | IC50 (HeLa; Homo sapiens, HeLa, 72 h) | IC50 (MIA PaCa-2; Homo sapiens, MIA PaCa-2, 72 h) | IC50 (WI-38; Homo sapiens, WI-38, 72 h) | IC50 (SW-620 [1]; Homo sapiens, SW-620, 72 h) | IC50 (MCF7; Homo sapiens, MCF7, 72 h) | IC50 (SK-BR-3) | other results |
| --- | --- | --- | --- | --- | --- | --- | --- |
| N#Cc1ccc2nc(NC(=O)c3cc4ccccc4o3)[nH]c2c1 | > 100 µM | > 100 µM | 9.1 µM | 9.2 µM | > 100 µM | > 100 µM | – |
| CC(=O)Nc1ccc(NC(=O)c2cc3ccccc3o2)cc1 | 77.3 µM | > 100 µM | 71.2 µM | > 100 µM | 45.1 µM | > 100 µM | – |
| O=C(Nc1nc2ccc([N+](=O)[O-])cc2[nH]1)c1cc2ccccc2o1 | 9.2 µM | 9.3 µM | 8.6 µM | 6.9 µM | 5.2 µM | > 100 µM | – |
| CN(C)c1ccc(NC(=O)c2cc3ccccc3o2)cc1 [listing 1 of 2 here] | 49.1 µM | – | 81.2 µM | 54.2 µM | – | > 100 µM | IC50 (MIA PaCa-2; mia paca-2): 49.6 µM; IC50 (MCF7; mcf7): 8.5 µM |
| CN(C)c1ccc(NC(=O)c2cc3ccccc3o2)cc1 [listing 2 of 2 here] | – | – | – | – | – | – | IC50 (HeLa; hela): 83.7 µM; IC50 (MIA PaCa-2; mia paca-2): > 100 µM; IC50 (WI-38; wi-38): > 100 µM; IC50 (SW-620 [1]; sw-620): 86 µM; IC50 (MCF7; mcf7): 35.6 µM |
| O=C(Nc1ccc(C2=NCCN2)cn1)c1cc2ccccc2o1 | 71.9 µM | > 100 µM | 68.7 µM | 67.1 µM | > 100 µM | > 100 µM | – |
| N#Cc1ccc(NC(=O)c2cc3ccccc3o2)nc1 | 23.9 µM | 44.7 µM | 52.4 µM | 69.2 µM | 5.3 µM | > 100 µM | – |
| O=C(Nc1ccc([N+](=O)[O-])cn1)c1cc2ccccc2o1 | 42.4 µM | 73.1 µM | 37.8 µM | 76.5 µM | 82.8 µM | > 100 µM | – |
| CC(=O)Nc1ccc(NC(=O)c2cc3ccccc3o2)cn1 | 0.9 µM | 3.1 µM | 0.4 µM | 1.1 µM | 7.6 µM | 59.8 µM | Activity (SW-620 [2]): 11.2%; Activity (SW-620 [3]): 4.7%; Activity (SW-620 [4]): 42.6%; Activity (SW-620 [5]): 18.2%; Activity (SW-620 [6]): 9.5%; Activity (SW-620 [7]): 45.4%; Activity (SW-620 [8]): 43.5%; Activity (SW-620 [9]): 31.4%; Activity (SW-620 [10]): 44.9%; Activity (SW-620 [11]): 43.9%; Activity (SW-620 [12]): Active; Activity (SW-620 [13]): 10.7%; Activity (SW-620 [14]): 46.8%; Activity (SW-620 [15]): 45.2%; Activity (SW-620 [16]): 18.1%; Activity (SW-620 [17]): 4.3%; Activity (SW-620 [18]): Active; Activity (SW-620 [19]): 25.3% |
| N#Cc1ccc(NC(=O)c2cc3ccccc3o2)cc1 | 7.6 µM | 27.1 µM | 7.9 µM | 7.4 µM | 7.6 µM | 34.2 µM | – |
| O=C(Nc1ccc([N+](=O)[O-])cc1)c1cc2ccccc2o1 | 11.4 µM | 26.6 µM | 47.6 µM | 27.9 µM | 4.9 µM | > 100 µM | – |
| N#Cc1ccc2nc(NC(=O)c3cc4ccccc4o3)sc2c1 | 89.6 µM | > 100 µM | 34.9 µM | > 100 µM | 21.5 µM | > 100 µM | – |
| O=C(Nc1nc2ccc([N+](=O)[O-])cc2s1)c1cc2ccccc2o1 | 17.5 µM | > 100 µM | 72.9 µM | > 100 µM | 63.9 µM | > 100 µM | – |
| O=C(Nc1nc2ccc(C3=NCCN3)cc2s1)c1cc2ccccc2o1 | 59.8 µM | 97.1 µM | 59.2 µM | 56.4 µM | 50.9 µM | > 100 µM | – |
